{"source": "PubChem BioAssay AID624466", "about": "(The Scripps Research Institute Molecular Screening Center, 2012)", "note": "Among all 360,000 compounds or so, about 5,400 (1.5%) were called active. The sample as a whole holds a higher share of actives than the screen did. Values without a mark were called inactive.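 How the source made its calls: active means inhibition above a per-plate cutoff, the mean inhibition of test compounds on that plate plus 3 SD (cut at about 49% in these data); inactive means the rest.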"}
{"target": "Trace amine-associated receptor 1 (Homo sapiens) (UniProt Q96RJ0)", "sequence (Q96RJ0 whole entry, looked up, the tested form may be a part)": "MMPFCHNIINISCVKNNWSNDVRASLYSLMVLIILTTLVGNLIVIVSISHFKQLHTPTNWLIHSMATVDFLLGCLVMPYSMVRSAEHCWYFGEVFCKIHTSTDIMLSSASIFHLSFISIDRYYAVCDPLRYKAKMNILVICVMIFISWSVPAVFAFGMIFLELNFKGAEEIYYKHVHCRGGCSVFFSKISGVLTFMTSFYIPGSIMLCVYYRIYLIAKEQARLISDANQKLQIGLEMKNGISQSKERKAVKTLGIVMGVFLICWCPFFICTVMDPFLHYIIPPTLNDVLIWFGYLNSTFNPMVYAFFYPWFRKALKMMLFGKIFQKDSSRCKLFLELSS", "experiment": "human TAAR1 antagonists, primary screen, Fluo-8 calcium fluorescence, CHO RD-HGA16 cells (AID 624466);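 further: 0% = DMSO plus EC80 beta-PEA response and 100% = DMSO alone without agonist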", "conditions": "CHO RD-HGA16 TAAR1, Fluo-8 calcium fluorescence, antagonist; at 3 µM; stronger effect = higher value", "how_it_was_run": "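Test system – hTAAR1-expressing CHO RD-HGA16 cells, Gα16-coupled · Also added – β-PEA at EC80 concentration, post-compound challenge · Compound – 3 µM, single point · Incubation – dye loading 75 min at 37 °C, then 30 min room temperature · Measured by – Fluo-8 intracellular calcium dye fluorescence, real-time kinetic reads · Benchmarks – vehicle and agonist controls · Replicates – singlicate, one well per test compound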"}
{"smiles": "CC(C)Nc1ncnc2c1nnn2Cc1ccccc1", "inhibition": "-8.98%"}
{"smiles": "Cc1ccc(-c2nn(-c3ccccc3)cc2C(=O)NCCCN2CCCC2=O)cc1", "inhibition": "-7.1%"}
{"smiles": "Cc1cc(C)n2nc(C(=O)Oc3ccc4c(c3)OCO4)nc2n1", "inhibition": "2.03%"}
{"smiles": "O=C(NCCC1=CCCCC1)c1ccc(-n2cncn2)cc1", "inhibition": "-0.95%"}
{"smiles": "Cc1cc(C)c(SCCc2ccncc2)c(C)c1", "inhibition": "11.4%"}
{"smiles": "COc1ccc(NS(=O)(=O)c2ccc(Oc3c(C#N)cccc3C#N)cc2)cc1", "inhibition": "38.8%"}
{"smiles": "Cc1onc(-c2c(F)cccc2Cl)c1C(=O)Nc1cccc(S(=O)(=O)N2CCCCC2)c1", "inhibition": "60.4% (active)"}
{"smiles": "COc1ccc(OC)c(CNC(=O)c2cc(=O)[nH]c3ccc(S(=O)(=O)N4CCCC4)cc23)c1", "inhibition": "-12.7%"}
{"smiles": "O=C(NCCCN1CCOCC1)c1cn(-c2ccccc2)nc1-c1ccc(F)cc1", "inhibition": "3.41%"}
{"smiles": "O=S(=O)(NCc1ccco1)c1cnc(Cl)c(Cl)c1", "inhibition": "-4.49%"}
{"smiles": "CC(C)(C)OC(=O)CNC(=O)c1[nH]cnc1C(=O)N[C@@H](Cc1ccccc1)C(=O)OCc1ccccc1", "inhibition": "51.3% (active)"}
{"smiles": "CC[C@@H]1CCCCc2ccccc2[C@@H](C(=O)C[C@H](O)CC(C)=O)OC1=O", "inhibition": "13.4%"}
{"smiles": "COc1cccc(NC(=O)COC(=O)/C=C/c2ccco2)c1", "inhibition": "-14.3%"}
{"smiles": "Cc1[nH]c2ccccc2c1C(=O)c1cc([C@H](NC(=O)OC(C)(C)C)C(C)C)sc1N", "inhibition": "-5.4%"}
{"smiles": "O=C(NCCN1CCOCC1)c1cc(Sc2cccc(Cl)c2)nc2ccccc12", "inhibition": "-6.08%"}
{"smiles": "Cc1nn2c(NCCN(C)C)c3c(nc2c1-c1ccccc1)CCC3", "inhibition": "-32.4%"}
{"smiles": "CC(=O)Nc1ccc(NC(=O)CS(=O)(=O)c2cn(CC(=O)N3CCCCC3)c3ccccc23)cc1", "inhibition": "-35.2%"}
{"smiles": "COc1ccc(NC(=O)CN(C)C(=O)c2ccc(COc3ccccc3)o2)cc1", "inhibition": "-57.5%"}
{"smiles": "CN(c1ccccc1)S(=O)(=O)c1ccc(NC(=O)COc2ccccc2)cc1", "inhibition": "40.2%"}
{"smiles": "CCCCNC(=O)Nc1c(C)cc(SC#N)cc1C", "inhibition": "7.39%"}
{"smiles": "COc1ccc(-n2nc(C(=O)NCC(=O)N3CCC(C(N)=O)CC3)c3ccccc3c2=O)cc1OC", "inhibition": "1.2%"}
{"smiles": "CCN(CCCNC(=O)c1ccc2c(c1)NC(=O)CN2C)c1cccc(C)c1", "inhibition": "-2.86%"}
{"smiles": "O=C(O)c1ccccc1-c1ccccc1C(=O)Nc1nccs1", "inhibition": "-18.3%"}
{"smiles": "CC(C)(C)n1ncc2c(=O)n(Cc3c(Cl)cccc3Br)cnc21", "inhibition": "58.1% (active)"}
{"smiles": "COC(=O)C1=C(C)N(Cc2ccccc2C(F)(F)F)C(=NCc2ccc(C(F)(F)F)cc2)NC1c1ccc(F)cc1", "note": "(centres undefined)", "inhibition": "-31.9%"}
{"smiles": "COC(=O)Cc1nnn2c1[C@H](C)[C@H](c1ccccc1Br)OCC2", "inhibition": "73.5% (active)"}
{"smiles": "CSCCC(NC(=O)COc1ccccc1)C(=O)OCC(=O)c1cc2ccccc2o1", "note": "(centres undefined)", "inhibition": "50% (active)"}
{"smiles": "CCOc1ccc(Cn2nnc(C(=O)Nc3ccc(OC)cc3OC)c2N)cc1", "inhibition": "-4.89%"}
{"smiles": "CCc1ccc2c(c1)NC(=O)C2(C)Cc1ccc(OC(F)(F)F)cc1", "note": "(centres undefined)", "inhibition": "55.2% (active)"}
{"smiles": "Cc1cc2c(cc1S(=O)(=O)CCC(=O)NCc1ccccc1)OCC(=O)N2", "inhibition": "8.55%"}
{"smiles": "Nc1ncnc2c1ncn2C1OC(CO)CC1O", "note": "(centres undefined)", "inhibition": "-14.9%"}
{"smiles": "Cn1cnc2c1c(=O)n(Cc1c(Cl)cccc1Cl)c(=O)n2C", "inhibition": "-4.09%"}
{"smiles": "O=C(NCc1cccc(Cl)c1)C1CCN(c2nnc(N3CCCC3=O)s2)CC1", "inhibition": "1.44%"}
{"smiles": "COc1ccc(-c2nn(-c3ccccc3)cc2C(=O)Nc2nccs2)cc1OC", "inhibition": "71.3% (active)"}
{"smiles": "CCCCCCN1CCN(C2CN(Cc3cn(Cc4ccc(F)cc4)nn3)S(=O)(=O)C2)CC1", "note": "(centres undefined)", "inhibition": "-26.8%"}
{"smiles": "N#C/C(=C/c1ccc(N2CCCCC2)o1)C(=O)NCCc1c[nH]c2ccccc12", "inhibition": "57.6% (active)"}
{"smiles": "O=C1C(Cl)=C(Oc2ccccc2)C(=O)c2ccccc21", "inhibition": "50.9% (active)"}
{"smiles": "O=C(Cc1c[nH]c2ccccc12)N/N=C/c1cccc(F)c1", "inhibition": "15.8%"}
{"smiles": "CN(C)CCCn1c(SCCN2C(=O)c3ccccc3C2=O)nc2ccccc2c1=O", "inhibition": "-1.92%"}
{"smiles": "Cc1ccc(N/C(N)=N/c2nc(C(F)(F)F)cc(C(F)(F)F)n2)cc1", "inhibition": "1.49%"}
{"smiles": "C=CCC[C@@H](Cc1ccc(F)cc1)C(=O)O[C@H](CNC(=O)[C@H](CC=C)CC(=O)N(CCO)Cc1ccccc1)c1ccccc1", "inhibition": "75.5% (active)"}
{"smiles": "Cc1c(C(=O)NCCCc2ccccc2)cccc1[N+](=O)[O-]", "inhibition": "1.14%"}
{"smiles": "Cc1onc(-c2ccccc2)c1-c1nnc(COC(=O)c2ccc(N(C)C)cc2)o1", "inhibition": "73.5% (active)"}
{"smiles": "Cn1c(C(=O)NCCN2CCc3ccccc3C2)cc2c(=O)[nH]c3ccccc3c21", "inhibition": "4.74%"}
{"smiles": "COc1cccc(CC(=O)N2CCN(C(=O)C(=O)c3cccc(C(F)(F)F)c3)CC2)c1", "inhibition": "15.5%"}
{"smiles": "COc1ccc(-c2ccc3c(n2)CCCN3S(=O)(=O)c2ccc(C)cc2)cc1", "inhibition": "24%"}
{"smiles": "CCOC(=O)C1(C)CCCN(C(=O)c2ccc(N(C)C)cc2)C1", "note": "(centres undefined)", "inhibition": "-13.8%"}
{"smiles": "CC(=O)C1=C(C)N(Cc2ccccc2)C(=S)NC1c1cccc(Br)c1", "note": "(centres undefined)", "inhibition": "25.4%"}
{"smiles": "O=C(Nc1ccc(CSc2ccccc2)cc1)c1ccc(CN2CCOCC2)cc1", "inhibition": "29.6%"}
{"smiles": "COc1ccc(N2CCN(C(=O)c3ccc(N4CCCCS4(=O)=O)cc3)CC2)cc1", "inhibition": "-21.9%"}
{"smiles": "CNC(=O)C1CC(=O)N(Cc2ccc3c(c2)OCO3)C(=Nc2ccc(F)cc2)S1", "note": "(centres undefined)", "inhibition": "11.3%"}
{"smiles": "CCOc1ccc(NC(=O)CN(C)C(=O)c2c(C)noc2C)cc1OCC", "inhibition": "-17.5%"}
{"smiles": "COC(=O)c1ccc(C2NC(=O)NC(C)=C2C(=O)N(C)C)cc1", "note": "(centres undefined)", "inhibition": "-4.25%"}
{"smiles": "Cc1cc(C)nc(SC2CCCCC2NS(=O)(=O)c2ccc(Cl)cc2)n1", "note": "(centres undefined)", "inhibition": "-8.5%"}
{"smiles": "CC(=O)Oc1ccc(Cn2c(C)c(C(=O)NCc3ccc(C#N)cc3)sc2=O)cc1", "inhibition": "85.1% (active)"}
{"smiles": "Brc1ccc(-c2csc(N/N=C/c3cccnc3)n2)cc1", "inhibition": "15.8%"}
{"smiles": "COc1ccccc1C(=O)Nc1ccc(Nc2ccccc2)cc1", "inhibition": "1.01%"}
{"smiles": "COc1ccc(NC(=O)c2oc3ccc(S(=O)(=O)N4CCOCC4)cc3c2C)cc1", "inhibition": "57.4% (active)"}
{"smiles": "CC(C)c1ccc(OCC(O)Cn2cnc3ccccc32)cc1", "note": "(centres undefined)", "inhibition": "-0.64%"}
{"smiles": "CC(C)(C)c1ccc(CN2C(=O)c3ccccc3S2(=O)=O)cc1", "inhibition": "8.91%"}
{"smiles": "O=C(NCc1ccccn1)[C@@H]1CCCN1C(=O)[C@@H]1CCCN1C(=O)c1ccccc1", "inhibition": "-3.32%"}
{"smiles": "COC(=O)Cc1nnn2c1[C@H](C)[C@@H](OC)c1cc(Br)ccc1-2", "inhibition": "1.99%"}
{"smiles": "Cc1ccc(SCc2c(C(=O)N/N=C/c3cccnc3)nnn2-c2nonc2N)cc1", "inhibition": "63.7% (active)"}
{"smiles": "COc1ccc(NS(=O)(=O)c2ccc(C(=O)Nc3c(C)n(C)n(-c4ccccc4)c3=O)cc2)cc1", "inhibition": "-27.9%"}
{"smiles": "CCCCn1nnnc1C(c1cc2ccccc2o1)N(C)Cc1ccc(Cl)c(Cl)c1", "note": "(centres undefined)", "inhibition": "-19.1%"}
{"smiles": "CN(C(=O)CN1C(=O)NC(C)(CCc2ccccc2)C1=O)c1ccccc1", "note": "(centres undefined)", "inhibition": "9.09%"}
{"smiles": "O=C1/C(=C\\c2ccc([N+](=O)[O-])cc2)CS(=O)(=O)C/C1=C/c1ccc([N+](=O)[O-])cc1", "inhibition": "36.7%"}
{"smiles": "CCCCNC(=O)C[C@@H]1C[C@@]2(C(=O)OC)CC(C)(C)CC=C2N(Cc2ccco2)C1=O", "inhibition": "-0.44%"}
{"smiles": "COC(=O)[C@]12CCCCC=C1N(Cc1ccc3c(c1)OCO3)C(=O)[C@H](CC(=O)NCc1cccs1)C2", "inhibition": "21.1%"}
{"smiles": "O=C1C(Sc2cccc(F)c2)=C[C@@]2(O)CC[C@@H](O)[C@]1(Sc1cccc(F)c1)[C@H]2O", "inhibition": "1.99%"}
{"smiles": "CN=C1SC(CC(=O)Nc2ccc(C(=O)O)cc2)C(=O)N1C", "note": "(centres undefined)", "inhibition": "-12.5%"}
{"smiles": "CCc1ccc(NC(=O)Nc2ccncc2)cc1", "inhibition": "6.77%"}
{"smiles": "COCOCCn1cc(CN2CCS(=O)(=O)N(Cc3ccc(-c4cccc(N(C)C)c4)cc3)C(CC(C)C)C2=O)nn1", "note": "(centres undefined)", "inhibition": "1.52%"}
{"smiles": "CC(C)(C)OC(=O)NCCCCCNC(=O)c1nc[nH]c1C(=O)NCc1ccccc1", "inhibition": "60% (active)"}
{"smiles": "Cc1ccc2cccc(OCCCOc3ccccc3CO)c2n1", "inhibition": "49.6% (active)"}
{"smiles": "CS(=O)(=O)Nc1cccc(C2=NN(C(=O)c3cccc(F)c3)C(c3cccs3)C2)c1", "note": "(centres undefined)", "inhibition": "62.3% (active)"}
{"smiles": "COc1cccc(NC(=O)CN(C)C(=O)c2cc(Cl)nc3ccccc23)c1", "inhibition": "18.8%"}
{"smiles": "COC(=O)[C@]1(C)N[C@H](c2ccc(-c3ccc(Cl)c(Cl)c3)cc2)[C@@H]2C(=O)N(C)C(=O)[C@@H]21", "inhibition": "20.9%"}
{"smiles": "Cc1ccc(-c2nc3c(Cl)cc(C(F)(F)F)cn3c2Cc2cccc(Cl)c2)cc1", "inhibition": "3.71%"}
{"smiles": "CC[C@H](NC(=O)[C@H](Cc1ccccc1)NC(=O)[C@H]1O[C@@H](n2cnc3c(=O)[nH]c(N)nc32)[C@H](O)[C@@H]1O)c1ccccc1", "inhibition": "-41.7%"}
{"smiles": "Brc1ccc(COCCc2cn(Cc3ccccc3)c3ccccc23)cc1", "inhibition": "-22%"}
{"smiles": "CC(C)n1ncc2c(C(=O)NCc3ccccc3CN(C)C)cc(C3CC3)nc21", "inhibition": "-19.6%"}
{"smiles": "CCOC(=O)c1sc(=NC(=O)c2ccc(Br)cc2)n(C)c1C", "inhibition": "-21.9%"}
{"smiles": "Cc1cccc(C)c1NC(=O)N1CC=C(n2c(=O)[nH]c3ccccc32)CC1", "inhibition": "17.3%"}
{"smiles": "O=C(CN1CCCSc2ccccc21)N1CCN(S(=O)(=O)c2cccc(F)c2)CC1", "inhibition": "49.7% (active)"}
{"smiles": "CC(=O)Nc1ccc(OCCC[n+]2cccc(C(=O)[O-])c2)cc1", "inhibition": "10.6%"}
{"smiles": "CCOc1cc(N2CCOCC2)c(OCC)cc1NC(=O)COC(=O)[C@H](Cc1c[nH]c2ccccc12)NC(C)=O", "inhibition": "22.1%"}
{"smiles": "CC(NC(=O)Nc1ccccc1)c1ccccc1", "note": "(centres undefined)", "inhibition": "8.89%"}
{"smiles": "COc1ccc(C2=CN(Cc3ccccc3)C(c3ccc(OC)cc3)CC2=O)cc1", "note": "(centres undefined)", "inhibition": "-4.92%"}
